The source made the active and inactive calls. No cut-off for these calls is given here.
Columns and labels:
[1] = biological target: Toll-like receptor 3 (Homo sapiens) (UniProt O15455); test: Agonist activity at human TLR3 HEK-Blue cells assessed as increase in NFkappaB activation by sAP reporter gene assay; type: functional, cell-based
Procedure, shortened: (§1)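 HEK293 cells stably transfected with human TLR3, TLR7 or TLR8 plus MD2 and an NF-κB/AP-1-driven secreted alkaline phosphatase reporter (HEK-Blue), kept in selection medium with zeocin and normocin. Cells at ~10^5 cells/ml were grown to confluency and then given graded concentrations of stimuli. Supernatant sAP was read spectrophotometrically at 620 nm with a chromogen in HEK-detection medium.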

Toll-like receptor 7 [2] = biological target: T1, Toll-like receptor 7 (Homo sapiens, UniProt Q9NYK1); test: Agonist activity at human TLR7 expressed in HEK-Blue cells assessed as increase in NFkappaB activation by sAP reporter gene assay; type: functional, cell-based; procedure, shortened: as §1
T1 sequence (Q9NYK1 whole entry): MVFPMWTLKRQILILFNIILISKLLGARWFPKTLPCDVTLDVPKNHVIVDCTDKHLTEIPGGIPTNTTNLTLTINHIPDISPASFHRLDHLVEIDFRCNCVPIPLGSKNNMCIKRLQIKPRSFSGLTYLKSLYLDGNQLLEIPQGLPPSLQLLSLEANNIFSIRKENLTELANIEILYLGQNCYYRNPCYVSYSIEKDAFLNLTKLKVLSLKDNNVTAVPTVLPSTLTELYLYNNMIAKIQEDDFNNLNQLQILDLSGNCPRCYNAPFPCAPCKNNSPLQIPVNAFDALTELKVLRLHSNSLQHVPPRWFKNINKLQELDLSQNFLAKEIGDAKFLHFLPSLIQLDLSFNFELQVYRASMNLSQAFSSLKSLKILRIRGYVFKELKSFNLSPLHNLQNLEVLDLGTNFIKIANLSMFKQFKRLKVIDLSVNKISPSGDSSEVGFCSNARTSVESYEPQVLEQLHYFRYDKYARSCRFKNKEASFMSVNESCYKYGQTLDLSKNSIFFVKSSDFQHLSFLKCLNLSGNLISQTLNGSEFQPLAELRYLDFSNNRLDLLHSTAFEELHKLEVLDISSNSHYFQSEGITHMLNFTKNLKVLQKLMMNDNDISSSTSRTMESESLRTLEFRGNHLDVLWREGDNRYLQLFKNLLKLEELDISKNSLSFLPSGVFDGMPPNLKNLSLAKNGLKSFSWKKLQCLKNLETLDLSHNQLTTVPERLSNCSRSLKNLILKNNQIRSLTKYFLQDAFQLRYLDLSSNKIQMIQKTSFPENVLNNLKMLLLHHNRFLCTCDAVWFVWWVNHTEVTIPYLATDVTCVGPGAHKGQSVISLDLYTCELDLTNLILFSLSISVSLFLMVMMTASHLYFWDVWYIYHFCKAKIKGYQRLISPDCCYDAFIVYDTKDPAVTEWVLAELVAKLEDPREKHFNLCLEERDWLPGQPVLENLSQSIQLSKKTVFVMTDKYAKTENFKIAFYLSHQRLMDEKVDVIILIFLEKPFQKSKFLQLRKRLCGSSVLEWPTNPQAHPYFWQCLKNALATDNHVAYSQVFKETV

PBMC = test: Immunostimulatory activity in human PBMC assessed as induction IFN-alpha production after 12 hrs by ELISA; type: functional, cell-based
Procedure, shortened: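 Healthy-donor PBMCs were prepared by Ficoll-Hypaque gradient and aliquoted at 10⁶ cells. Cells were stimulated 12 h with graded test concentrations. Supernatant was diluted 1:20 and IFN-α measured in triplicate by high-sensitivity human IFN-α ELISA.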

Toll-like receptor 7 [3] = biological target: T1, Toll-like receptor 7; test: Antagonist activity at TLR7 in human PBMC assessed as inhibition of gardiquimod-induced CXCL10 release after 12 hrs by bead array assay; type: functional
Procedure, shortened: (§2)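 Human PBMCs from healthy donors, isolated by Ficoll-Hypaque, 10⁶ cells per aliquot. Cells were incubated 12 h with graded test concentrations plus 10 μg/ml gardiquimod. Supernatants were diluted 1:20 and analytes measured in triplicate by cytokine/chemokine bead array. Three independent experiments.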

Toll-like receptor 7 [4] = biological target: T1, Toll-like receptor 7; test: Antagonist activity at TLR7 in human PBMC assessed as inhibition of gardiquimod-induced IL-8 release after 12 hrs by bead array assay; type: functional; procedure, shortened: as §2
Toll-like receptor 8 [5] = biological target: T2, Toll-like receptor 8 (Homo sapiens, UniProt Q9NR97); test: Antagonist activity at TLR8 in human PBMC assessed as inhibition of CL075-induced CXCL10 release after 12 hrs by bead array assay; type: functional
T2 sequence (Q9NR97 whole entry): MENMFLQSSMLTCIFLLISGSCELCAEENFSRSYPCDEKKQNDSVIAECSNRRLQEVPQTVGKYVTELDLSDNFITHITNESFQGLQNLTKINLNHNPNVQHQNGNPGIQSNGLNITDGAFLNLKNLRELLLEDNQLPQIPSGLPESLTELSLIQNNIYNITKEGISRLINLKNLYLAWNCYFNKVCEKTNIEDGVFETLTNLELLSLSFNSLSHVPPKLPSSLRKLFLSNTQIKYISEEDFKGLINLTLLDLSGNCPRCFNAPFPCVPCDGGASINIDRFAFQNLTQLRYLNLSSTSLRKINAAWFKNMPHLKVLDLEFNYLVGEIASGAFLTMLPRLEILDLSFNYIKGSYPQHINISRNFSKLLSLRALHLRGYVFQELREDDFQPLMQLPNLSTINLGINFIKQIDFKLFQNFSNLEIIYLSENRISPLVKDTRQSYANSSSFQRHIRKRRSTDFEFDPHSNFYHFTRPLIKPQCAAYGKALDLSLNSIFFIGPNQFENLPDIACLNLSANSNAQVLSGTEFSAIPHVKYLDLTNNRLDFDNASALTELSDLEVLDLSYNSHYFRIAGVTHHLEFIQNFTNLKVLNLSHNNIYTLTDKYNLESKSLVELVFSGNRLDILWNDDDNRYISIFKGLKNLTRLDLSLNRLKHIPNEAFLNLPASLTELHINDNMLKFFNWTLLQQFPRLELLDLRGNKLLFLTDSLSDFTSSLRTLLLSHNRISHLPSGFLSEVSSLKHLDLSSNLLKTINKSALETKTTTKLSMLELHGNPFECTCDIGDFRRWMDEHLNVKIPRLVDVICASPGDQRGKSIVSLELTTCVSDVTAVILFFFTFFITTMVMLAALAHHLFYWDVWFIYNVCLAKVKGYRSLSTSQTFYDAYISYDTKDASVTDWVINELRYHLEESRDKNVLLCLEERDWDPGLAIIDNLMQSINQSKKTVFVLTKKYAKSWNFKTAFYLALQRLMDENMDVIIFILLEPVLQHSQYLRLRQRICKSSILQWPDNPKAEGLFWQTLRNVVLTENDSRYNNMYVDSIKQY
Procedure, shortened: (§3)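 Ficoll-Hypaque-isolated healthy-donor PBMCs (10⁶ cells) were exposed 12 h to graded test concentrations together with 10 μg/ml CL075. Supernatants were diluted 1:20 and each cytokine or chemokine assayed in triplicate by bead array. Three independent experiments.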

Toll-like receptor 7 [6] = biological target: T1, Toll-like receptor 7; test: Antagonist activity at TLR7 in human PBMC assessed as inhibition of gardiquimod-induced IL-6 release after 12 hrs by bead array assay; type: functional; procedure, shortened: as §2
Toll-like receptor 8 [7] = biological target: T2, Toll-like receptor 8; test: Antagonist activity at TLR8 in human PBMC assessed as inhibition of CL075-induced IL-6 release after 12 hrs by bead array assay; type: functional; procedure, shortened: as §3
Toll-like receptor 7 [8] = biological target: T1, Toll-like receptor 7; test: (§4) Antagonist activity at TLR7 in human PBMC assessed as inhibition of gardiquimod-induced TNF-alpha release after 12 hrs by bead array assay; type: functional; procedure, shortened: as §2
Toll-like receptor 8 [9] = biological target: T2, Toll-like receptor 8; test: Antagonist activity at TLR8 in human PBMC assessed as inhibition of CL075-induced IL-8 release after 12 hrs by bead array assay; type: functional; procedure, shortened: as §3
[10] = biological target: T3, Toll-like receptor 8 (Homo sapiens) (UniProt Q9NR97); test: Inhibition of human TLR8 expressed in HEK-Blue cells by schild plot analysis
T3 sequence (whole entry): T2 sequence (Q9NR97 whole entry)

Toll-like receptor 7 [11] = biological target: T1, Toll-like receptor 7; test: (§5) Antagonist activity at TLR7 in human PBMC assessed as inhibition of gardiquimod-induced IL-1beta release after 12 hrs by bead array assay; type: functional; procedure, shortened: as §2
Toll-like receptor 8 [12] = biological target: T2, Toll-like receptor 8; test: Antagonist activity at TLR8 in human PBMC assessed as inhibition of CL075-induced IL-1beta release after 12 hrs by bead array assay; type: functional; procedure, shortened: as §3
Toll-like receptor 8 [13] = biological target: T2, Toll-like receptor 8; test: Antagonist activity at TLR8 in human PBMC assessed as inhibition of CL075-induced CCL2 release after 12 hrs by bead array assay; type: functional; procedure, shortened: as §3
Toll-like receptor 8 [14] = biological target: T2, Toll-like receptor 8; test: Antagonist activity at TLR8 in human PBMC assessed as inhibition of CL075-TNF-alpha release after 12 hrs by bead array assay; type: functional; procedure, shortened: as §3
Toll-like receptor 7 [15] = biological target: T1, Toll-like receptor 7; test: Antagonist activity at TLR7 in human PBMC assessed as inhibition of gardiquimod-induced CCL2 release after 12 hrs by bead array assay; type: functional; procedure, shortened: as §2
[16] = biological target: T4, Toll-like receptor 7 (Homo sapiens) (UniProt Q9NYK1); test: as §4; type: functional; procedure, shortened: as §2
T4 sequence (whole entry): T1 sequence (Q9NYK1 whole entry)

[17] = biological target: T4, Toll-like receptor 7 (Homo sapiens); test: as §5; type: functional; procedure, shortened: as §2
Toll-like receptor 8 [18] = biological target: T2, Toll-like receptor 8; test: Agonist activity at human TLR8 expressed in HEK-Blue cells assessed as increase in NFkappaB activation by sAP reporter gene assay; type: functional, cell-based; procedure, shortened: as §1

Sequence of Toll-like receptor 3 (Homo sapiens) (O15455 whole entry): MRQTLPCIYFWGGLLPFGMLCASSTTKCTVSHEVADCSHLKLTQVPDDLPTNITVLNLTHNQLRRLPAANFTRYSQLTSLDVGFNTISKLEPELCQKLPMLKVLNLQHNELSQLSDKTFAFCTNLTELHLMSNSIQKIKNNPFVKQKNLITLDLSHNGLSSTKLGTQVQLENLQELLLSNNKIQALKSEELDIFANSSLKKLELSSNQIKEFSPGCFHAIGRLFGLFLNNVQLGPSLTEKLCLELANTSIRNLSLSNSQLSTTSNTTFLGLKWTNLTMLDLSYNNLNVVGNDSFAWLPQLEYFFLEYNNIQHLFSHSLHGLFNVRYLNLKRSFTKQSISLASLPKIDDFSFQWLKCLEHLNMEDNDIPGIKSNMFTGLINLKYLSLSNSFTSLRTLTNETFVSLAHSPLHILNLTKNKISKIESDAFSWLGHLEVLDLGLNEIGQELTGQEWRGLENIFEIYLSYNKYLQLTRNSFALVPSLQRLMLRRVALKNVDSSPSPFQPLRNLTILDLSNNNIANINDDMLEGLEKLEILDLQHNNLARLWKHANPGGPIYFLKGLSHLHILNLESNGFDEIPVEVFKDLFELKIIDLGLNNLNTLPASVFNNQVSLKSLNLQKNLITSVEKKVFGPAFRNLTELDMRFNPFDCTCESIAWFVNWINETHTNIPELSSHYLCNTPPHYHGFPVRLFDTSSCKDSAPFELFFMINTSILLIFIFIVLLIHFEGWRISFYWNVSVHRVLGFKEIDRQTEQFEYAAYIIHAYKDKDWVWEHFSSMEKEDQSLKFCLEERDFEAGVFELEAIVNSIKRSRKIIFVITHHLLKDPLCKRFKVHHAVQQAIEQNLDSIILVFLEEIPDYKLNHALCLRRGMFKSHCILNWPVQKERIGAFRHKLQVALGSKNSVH

Activity [1] | EC50 (Toll-like receptor 7 [2]) [nM] | SMILES | other results
inactive | 3000 | CCCCc1nc2c(NCCCCCCCCCCNc3nc4ccccc4c4c3nc(CCCC)n4Cc3ccccc3)nc3ccccc3c2n1Cc1ccccc1 | 
inactive | 4020 | CCCCc1nc2c(N)nc3ccc(NC(=O)CCCCCCC(=O)Nc4ccc5nc(N)c6nc(CCCC)n(Cc7ccc(CN)cc7)c6c5c4)cc3c2n1Cc1ccc(CN)cc1 | 
inactive | 110 | CCCCc1nc2c(N)nc3ccccc3c2n1Cc1ccc(CNC(=O)CCCCC(=O)NCc2ccc(Cn3c(CCCC)nc4c(N)nc5ccccc5c43)cc2)cc1 | Activity (PBMC): Dose-dependent effect
inactive |  | Nc1nc2ccccc2c2c1nc(CCCCCCCCCCc1nc3c(N)nc4ccccc4c3n1Cc1ccccc1)n2Cc1ccccc1 | 
inactive |  | Nc1nc2ccccc2c2c1nc(CCCc1nc3c(N)nc4ccccc4c3n1Cc1ccccc1)n2Cc1ccccc1 | IC50 (Toll-like receptor 7 [3]): 50 nM; IC50 (Toll-like receptor 7 [4]): 50 nM; IC50 (Toll-like receptor 8 [5]): 50 nM; IC50 (Toll-like receptor 7 [6]): 50 nM; IC50 (Toll-like receptor 8 [7]): 50 nM; IC50 (Toll-like receptor 7 [8]): 50 nM; IC50 (Toll-like receptor 8 [9]): 50 nM; inhibition [10]: Active; IC50 (Toll-like receptor 7 [11]): 50 nM; IC50 (Toll-like receptor 8 [12]): 50 nM; IC50 (Toll-like receptor 8 [13]): 50 nM; IC50 (Toll-like receptor 8 [14]): 50 nM; IC50 (Toll-like receptor 7 [15]): 50 nM
 |  | CCN(CC)CCCC(C)Nc1ccnc2cc(Cl)ccc12 (centres undefined) | inhibition [16]: Active; inhibition [17]: Active
inactive |  | Nc1nc2ccccc2c2c1nc(CCCCc1nc3c(N)nc4ccccc4c3n1Cc1ccccc1)n2Cc1ccccc1 | 
inactive | 1420 | CCCCc1nc2c(NCCCCCCCCCCCCNc3nc4ccccc4c4c3nc(CCCC)n4Cc3ccccc3)nc3ccccc3c2n1Cc1ccccc1 | Activity (PBMC): Dose-dependent effect
inactive | 560 | CCCCc1nc2c(NCCCCCCCCNc3nc4ccccc4c4c3nc(CCCC)n4Cc3ccccc3)nc3ccccc3c2n1Cc1ccccc1 | 
inactive | 450 | CCCCc1nc2c(N)nc3ccc(N)cc3c2n1Cc1ccc(CN)cc1 | 
inactive | 5400 | CCCCc1nc2c(N)nc3ccc(NC(=O)CCCCCCCCCCC(=O)Nc4ccc5nc(N)c6nc(CCCC)n(Cc7ccc(CN)cc7)c6c5c4)cc3c2n1Cc1ccc(CN)cc1 | 
inactive | 7240 | CCCCc1nc2c(N)nc3ccc(NC(=O)CCCCC(=O)Nc4ccc5nc(N)c6nc(CCCC)n(Cc7ccc(CN)cc7)c6c5c4)cc3c2n1Cc1ccc(CN)cc1 | Activity (PBMC): Dose-dependent effect
inactive | 240 | CCCCc1nc2c(N)nc3ccccc3c2n1Cc1ccc(CNC(=O)CCCCCCC(=O)NCc2ccc(Cn3c(CCCC)nc4c(N)nc5ccccc5c43)cc2)cc1 | Activity (PBMC): Dose-dependent effect
inactive | 560 | CCCCc1nc2c(N)nc3ccc([N+](=O)[O-])cc3c2n1Cc1ccc(CN)cc1 | 
inactive |  | Nc1nc2ccccc2c2c1nc(CCCCCCc1nc3c(N)nc4ccccc4c3n1Cc1ccccc1)n2Cc1ccccc1 | 
inactive | 2050 | CCCCc1nc2c(NCCCCNc3nc4ccccc4c4c3nc(CCCC)n4Cc3ccccc3)nc3ccccc3c2n1Cc1ccccc1 | 
inactive | 170 | CCCCc1nc2c(N)nc3ccccc3c2n1Cc1ccc(CNC(=O)CCCCCCCCCCC(=O)NCc2ccc(Cn3c(CCCC)nc4c(N)nc5ccccc5c43)cc2)cc1 | Activity (PBMC): Dose-dependent effect; EC50 (Toll-like receptor 8 [18]): 4780 nM

Source: ChEMBL document CHEMBL2016459, “Toll-like receptor (TLR)-7 and -8 modulatory activities of dimeric imidazoquinolines” (J Med Chem, 2012)
